Assay results as given in ChEMBL document CHEMBL2157880, “Synthesis, antimycobacterial and antibacterial activity of ciprofloxacin derivatives containing a N-substituted benzyl moiety” (2012).
Values after ≈ are worked out from the molar mass of the structure shown.

What was measured:
Format in all cases: functional
Enterococcus faecium [1] = assay: Antibacterial activity against Enterococcus faecium 10-9 after 18 to 24 hrs by NCCLS method
Outline: (§1)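 Standard NCCLS (M100-S11) MIC testing against Gram-positive and Gram-negative strains. Plates were incubated at 35 °C for 18–24 h. The MIC was read as the lowest concentration giving complete inhibition of visible bacterial growth.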

Escherichia coli [2] = assay: Antibacterial activity against extended spectrum beta-lactamases producing Escherichia coli 10-2 after 18 to 24 hrs by NCCLS method; outline: as §1
Escherichia coli [3] = assay: Antibacterial activity against Escherichia coli 10-1 after 18 to 24 hrs by NCCLS method; outline: as §1
Staphylococcus aureus [4] = assay: Antibacterial activity against methicillin-sensitive Staphylococcus aureus 10-14 after 18 to 24 hrs by NCCLS method; outline: as §1
Escherichia coli [5] = assay: Antibacterial activity against Escherichia coli 10-2 after 18 to 24 hrs by NCCLS method; outline: as §1
Escherichia coli [6] = assay: Antibacterial activity against extended spectrum beta-lactamases producing Escherichia coli 10-3 after 18 to 24 hrs by NCCLS method; outline: as §1
Staphylococcus aureus [7] = assay: Antibacterial activity against methicillin-resistant Staphylococcus aureus 10-15 after 18 to 24 hrs by NCCLS method
Outline: (§2)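 Incubated at 35 °C for 18–24 h under NCCLS (M100-S11) standards. MIC was read as the lowest concentration giving complete inhibition of visible bacterial growth.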

Klebsiella pneumoniae [8] = assay: Antibacterial activity against Klebsiella pneumoniae 10-3 after 18 to 24 hrs by NCCLS method; outline: as §1
Enterococcus faecium [9] = assay: Antibacterial activity against Enterococcus faecium 10-6 after 18 to 24 hrs by NCCLS method; outline: as §1
Streptococcus pneumoniae [10] = assay: Antibacterial activity against Streptococcus pneumoniae 10-6 after 18 to 24 hrs by NCCLS method; outline: as §1
Staphylococcus aureus [11] = assay: Antibacterial activity against methicillin-sensitive Staphylococcus aureus 10-13 after 18 to 24 hrs by NCCLS method; outline: as §1
Klebsiella pneumoniae [12] = assay: Antibacterial activity against extended spectrum beta-lactamases producing Klebsiella pneumoniae 10-3 after 18 to 24 hrs by NCCLS method; outline: as §1
Pseudomonas aeruginosa [13] = assay: Antibacterial activity against Pseudomonas aeruginosa 10-5 after 18 to 24 hrs by NCCLS method; outline: as §1
Staphylococcus aureus [14] = assay: Antibacterial activity against Staphylococcus aureus ATCC 2592 after 18 to 24 hrs by NCCLS method; outline: as §1
Klebsiella pneumoniae [15] = assay: Antibacterial activity against extended spectrum beta-lactamases producing Klebsiella pneumoniae 10-2 after 18 to 24 hrs by NCCLS method; outline: as §1
Pseudomonas aeruginosa [16] = assay: Antibacterial activity against Pseudomonas aeruginosa 10-20 after 18 to 24 hrs by NCCLS method; outline: as §1
Enterococcus faecalis [17] = assay: Antibacterial activity against Enterococcus faecalis 10-5 after 18 to 24 hrs by NCCLS method; outline: as §1
Pseudomonas aeruginosa [18] = assay: Antibacterial activity against Pseudomonas aeruginosa 10-12 after 18 to 24 hrs by NCCLS method; outline: as §1
[19] = tested on: Staphylococcus epidermidis; assay: Antibacterial activity against methicillin-sensitive Staphylococcus epidermidis 10-11 after 18 to 24 hrs by NCCLS method; outline: as §1
Escherichia coli [20] = assay: Antibacterial activity against Escherichia coli 10-3 after 18 to 24 hrs by NCCLS method; outline: as §1
Escherichia coli [21] = assay: Antibacterial activity against Escherichia coli ATCC 25922 after 18 to 24 hrs by NCCLS method; outline: as §1
Staphylococcus aureus [22] = assay: Antibacterial activity against methicillin-sensitive Staphylococcus aureus 10-11 after 18 to 24 hrs by NCCLS method; outline: as §1
Streptococcus pneumoniae [23] = assay: Antibacterial activity against Streptococcus pneumoniae 10-1 after 18 to 24 hrs by NCCLS method; outline: as §1
[24] = tested on: Staphylococcus epidermidis; assay: Antibacterial activity against methicillin-resistant Staphylococcus epidermidis 10-13 after 18 to 24 hrs by NCCLS method; outline: as §2
Klebsiella pneumoniae [25] = assay: Antibacterial activity against Klebsiella pneumoniae 10-4 after 18 to 24 hrs by NCCLS method; outline: as §1
Klebsiella pneumoniae [26] = assay: Antibacterial activity against extended spectrum beta-lactamases producing Klebsiella pneumoniae 10-1 after 18 to 24 hrs by NCCLS method; outline: as §1
Enterococcus faecalis [27] = assay: Antibacterial activity against Enterococcus faecalis 10-7 after 18 to 24 hrs by NCCLS method; outline: as §1
Pseudomonas aeruginosa [28] = assay: Antibacterial activity against Pseudomonas aeruginosa 10-18 after 18 to 24 hrs by NCCLS method; outline: as §1
Pseudomonas aeruginosa [29] = assay: Antibacterial activity against Pseudomonas aeruginosa 10-9 after 18 to 24 hrs by NCCLS method; outline: as §1
Staphylococcus aureus [30] = assay: Antibacterial activity against methicillin-resistant Staphylococcus aureus 10-11 after 18 to 24 hrs by NCCLS method; outline: as §2
Escherichia coli [31] = assay: Antibacterial activity against extended spectrum beta-lactamases producing Escherichia coli 10-4 after 18 to 24 hrs by NCCLS method; outline: as §1
Staphylococcus aureus [32] = assay: Antibacterial activity against methicillin-resistant Staphylococcus aureus 10-13 after 18 to 24 hrs by NCCLS method; outline: as §2
[33] = tested on: Mycobacterium tuberculosis; assay: Antimycobacterial activity against Mycobacterium tuberculosis H37Rv ATCC 27294 by microplate alamar blue assay
Outline: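 Microplate Alamar Blue fluorescence assay on strain H37Rv ATCC 27294. MIC was the lowest concentration cutting fluorescence by ≥90% against the mean of replicate bacterium-only controls.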

Pseudomonas aeruginosa [34] = assay: Antibacterial activity against Pseudomonas aeruginosa 10-15 after 18 to 24 hrs by NCCLS method; outline: as §1
Klebsiella pneumoniae [35] = assay: Antibacterial activity against Klebsiella pneumoniae 10-2 after 18 to 24 hrs by NCCLS method; outline: as §1
[36] = tested on: Staphylococcus epidermidis; assay: Antibacterial activity against methicillin-sensitive Staphylococcus epidermidis 10-15 after 18 to 24 hrs by NCCLS method; outline: as §2
[37] = tested on: Staphylococcus epidermidis; assay: Antibacterial activity against methicillin-resistant Staphylococcus epidermidis 10-10 after 18 to 24 hrs by NCCLS method; outline: as §2
Enterococcus faecalis [38] = assay: Antibacterial activity against Enterococcus faecalis 10-6 after 18 to 24 hrs by NCCLS method; outline: as §1

| Structure (SMILES) | MIC (Enterococcus faecium [1]) [µg/mL] | MIC (Escherichia coli [2]) [µg/mL] | MIC (Escherichia coli [3]) [µg/mL] | MIC (Staphylococcus aureus [4]) [µg/mL] | MIC (Escherichia coli [5]) [µg/mL] | MIC (Escherichia coli [6]) [µg/mL] | MIC (Staphylococcus aureus [7]) [µg/mL] | MIC (Klebsiella pneumoniae [8]) [µg/mL] | MIC (Enterococcus faecium [9]) [µg/mL] | MIC (Streptococcus pneumoniae [10]) [µg/mL] | MIC (Staphylococcus aureus [11]) [µg/mL] | MIC (Klebsiella pneumoniae [12]) [µg/mL] | MIC (Pseudomonas aeruginosa [13]) [µg/mL] | MIC (Staphylococcus aureus [14]) [µg/mL] | MIC (Klebsiella pneumoniae [15]) [µg/mL] | MIC (Pseudomonas aeruginosa [16]) [µg/mL] | MIC (Enterococcus faecalis [17]) [µg/mL] | MIC (Pseudomonas aeruginosa [18]) [µg/mL] | MIC [19] [µg/mL] | MIC (Escherichia coli [20]) [µg/mL] | also measured |
| --- | --- | --- | --- | --- | --- | --- | --- | --- | --- | --- | --- | --- | --- | --- | --- | --- | --- | --- | --- | --- | --- |
| COc1cccc(CN2CCN(c3cc4c(cc3F)c(=O)c(C(=O)O)cn4C3CC3)CC2)c1OC | 32 (≈ 66.5 µM) | > 128 | > 128 | 0.125 (≈ 0.26 µM) | 32 (≈ 66.5 µM) | > 128 | 16 (≈ 33.2 µM) | 16 (≈ 33.2 µM) | 4 (≈ 8.31 µM) | 32 (≈ 66.5 µM) | 0.03 (≈ 0.0623 µM) | > 128 | 32 (≈ 66.5 µM) | 0.06 (≈ 0.125 µM) | > 128 | 128 (≈ 266 µM) | 8 (≈ 16.6 µM) | 32 (≈ 66.5 µM) | 0.25 (≈ 0.519 µM) | > 128 | MIC (Escherichia coli [21]): 0.5 µg/mL (≈ 1.04 µM); MIC (Staphylococcus aureus [22]): 0.03 µg/mL (≈ 0.0623 µM); MIC (Streptococcus pneumoniae [23]): 2 µg/mL (≈ 4.15 µM); MIC [24]: 32 µg/mL (≈ 66.5 µM); MIC (Klebsiella pneumoniae [25]): > 128 µg/mL; MIC (Klebsiella pneumoniae [26]): > 128 µg/mL; MIC (Enterococcus faecalis [27]): 32 µg/mL (≈ 66.5 µM); MIC (Pseudomonas aeruginosa [28]): 64 µg/mL (≈ 133 µM); MIC (Pseudomonas aeruginosa [29]): 64 µg/mL (≈ 133 µM); MIC (Staphylococcus aureus [30]): 16 µg/mL (≈ 33.2 µM); MIC (Escherichia coli [31]): 128 µg/mL (≈ 266 µM); MIC (Staphylococcus aureus [32]): 32 µg/mL (≈ 66.5 µM); MIC [33]: 2 µg/mL (≈ 4.15 µM); MIC (Pseudomonas aeruginosa [34]): 32 µg/mL (≈ 66.5 µM); MIC (Klebsiella pneumoniae [35]): > 128 µg/mL; MIC [36]: 8 µg/mL (≈ 16.6 µM); MIC [37]: 8 µg/mL (≈ 16.6 µM); MIC (Enterococcus faecalis [38]): > 128 µg/mL |
| COc1ccc(CN2CCN(c3cc4c(cc3F)c(=O)c(C(=O)O)cn4C3CC3)CC2)cc1OC | 64 (≈ 133 µM) | > 128 | > 128 | 0.25 (≈ 0.519 µM) | 16 (≈ 33.2 µM) | > 128 | 16 (≈ 33.2 µM) | 16 (≈ 33.2 µM) | 4 (≈ 8.31 µM) | 32 (≈ 66.5 µM) | 0.125 (≈ 0.26 µM) | > 128 | 32 (≈ 66.5 µM) | 0.125 (≈ 0.26 µM) | > 128 | 128 (≈ 266 µM) | 8 (≈ 16.6 µM) | 32 (≈ 66.5 µM) | 4 (≈ 8.31 µM) | 64 (≈ 133 µM) | MIC (Escherichia coli [21]): 0.5 µg/mL (≈ 1.04 µM); MIC (Staphylococcus aureus [22]): 0.125 µg/mL (≈ 0.26 µM); MIC (Streptococcus pneumoniae [23]): 2 µg/mL (≈ 4.15 µM); MIC [24]: 32 µg/mL (≈ 66.5 µM); MIC (Klebsiella pneumoniae [25]): > 128 µg/mL; MIC (Klebsiella pneumoniae [26]): > 128 µg/mL; MIC (Enterococcus faecalis [27]): 64 µg/mL (≈ 133 µM); MIC (Pseudomonas aeruginosa [28]): 64 µg/mL (≈ 133 µM); MIC (Pseudomonas aeruginosa [29]): 64 µg/mL (≈ 133 µM); MIC (Staphylococcus aureus [30]): 32 µg/mL (≈ 66.5 µM); MIC (Escherichia coli [31]): 64 µg/mL (≈ 133 µM); MIC (Staphylococcus aureus [32]): 64 µg/mL (≈ 133 µM); MIC [33]: 16 µg/mL (≈ 33.2 µM); MIC (Pseudomonas aeruginosa [34]): 32 µg/mL (≈ 66.5 µM); MIC (Klebsiella pneumoniae [35]): > 128 µg/mL; MIC [36]: 8 µg/mL (≈ 16.6 µM); MIC [37]: 8 µg/mL (≈ 16.6 µM); MIC (Enterococcus faecalis [38]): > 128 µg/mL |
